According to paper PMC5768938 (World Journal of Gastroenterology, 2018):
Marks after values point to notes of the source that are not given here.

What was measured:
TGR5 = settings: read-out: TGR5 EC50; in vitro; cited from earlier work
FXR target genes = test: Hepatic and ileal FXR target gene expression by RNA sequencing, 14 d dosing; type: in vivo; settings: 1-30 mg/kg PO, 2 wk, lean C57Bl6 mice, RNAseq
Outline: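 Lean chow-fed C57Bl6 mice received FXR-agonist test compounds at 1, 3, 10 or 30 mg/kg PO QD for 14 d. Liver and ileum transcriptomes were profiled by RNA sequencing using stranded mRNA libraries on a NextSeq 500. Prototypic FXR target genes were analysed by two-way ANOVA with Bonferroni post-hoc test against untreated (dose 0) animals.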

ob/ob-NASH mice = test: Liver histology; type: in vivo; settings: 16 wk; for Collagen 1a1 (fibrosis) % fractional area, Before treatment / Galectin-3 (inflammation) % fractional area, Before treatment / Lipid (steatosis) % fractional area, Before treatment: baseline biopsy; for Collagen 1a1 (fibrosis) % fractional area, Before treatment / Galectin-3 (inflammation) % fractional area, Before treatment / Lipid (steatosis) % fractional area, Before treatment / Collagen 1a1 (fibrosis) % fractional area, After treatment / Galectin-3 (inflammation) % fractional area, After treatment / Lipid (steatosis) % fractional area, After treatment: mean ± SE
Outline: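 Biopsy-confirmed ob/ob-NASH mice (AMLN diet; n = 11-12/group, stratified by Col1a1 fibrosis) were dosed orally with vehicle or test compound for 16 wk. Baseline biopsies and terminal left lateral lobe samples were fixed overnight in 4% PFA, paraffin-sectioned at 3 μm, and stained with HE, anti-Col1a1 and anti-galectin-3. Scoring was blinded. Immunoreactive area was expressed as % of parenchymal area after subtracting fat area from adjacent HE sections. Responders had ≥1-point change (χ2 test).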

[1] = LC/MS/MS determination of compound levels in liver and ileum, 14 d dosing; type: in vivo; settings: 1-30 mg/kg PO, chow-fed C57Bl6 mice
Outline: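 Chow-fed C57Bl6 mice were dosed PO QD with test compounds at 1-30 mg/kg for 14 d. Weighed liver and ileum were bead-homogenised in 7 volumes of 80/20 ACN/HBSS and centrifuged. Supernatant was dried under nitrogen and reconstituted in 60/40 methanol/10 mmol/L ammonium acetate with 25 nmol/L d5-GCA internal standard, then filtered. Analysis used UHPLC-high-resolution MS in negative ESI with a C18 column at 45 °C and matrix-matched quadratic (1/x) calibration.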

FXR = settings: read-out: FXR EC50; in vitro; cited from earlier work
[2] = 10 mg/kg, subjects achieving > 1 points improvement in score from baseline

SMILES: CC[C@H]1[C@@H](O)[C@@H]2[C@H](CC[C@]3(C)[C@@H]([C@H](C)CCC(=O)O)CC[C@@H]23)[C@@]2(C)CC[C@@H](O)C[C@@H]12 [OCA, obeticholic acid]
- hepatic FXR target gene expression (BSEP, OST, CYP8b1, SHP) (FXR target genes): regulated hepatic FXR genes
- ileal FXR target gene expression (SHP, FGF-15) (FXR target genes): more pronounced effects
- Fibrosis stage: No improvement (number of mice) (ob/ob-NASH mice; 10 mg/kg): 10
- Fibrosis stage: With improvement (number of mice) (ob/ob-NASH mice; 10 mg/kg): 2
- NAS: No improvement (number of mice) (ob/ob-NASH mice; 10 mg/kg): 8
- NAS: With improvement (number of mice) (ob/ob-NASH mice; 10 mg/kg): 4
- Collagen 1a1 (fibrosis) % fractional area, Before treatment (ob/ob-NASH mice; 10 mg/kg): 0.9 ± 0.1 % fractional area
- Galectin-3 (inflammation) % fractional area, Before treatment (ob/ob-NASH mice; 10 mg/kg): 5.5 ± 0.3 % fractional area
- Lipid (steatosis) % fractional area, Before treatment (ob/ob-NASH mice; 10 mg/kg): 33.4 ± 0.8 % fractional area
- Collagen 1a1 (fibrosis) % fractional area, After treatment (ob/ob-NASH mice; 10 mg/kg): 9.0 ± 0.6 ^a % fractional area
- Galectin-3 (inflammation) % fractional area, After treatment (ob/ob-NASH mice; 10 mg/kg): 5.0 ± 0.2 ^a % fractional area
- Lipid (steatosis) % fractional area, After treatment (ob/ob-NASH mice; 10 mg/kg): 31.8 ± 0.4 % fractional area
- Fibrosis stage: % improving (ob/ob-NASH mice; [2]): 17%
- NAS: % improving (ob/ob-NASH mice; [2]): 33%
- Fibrosis stage: No improvement (number of mice) (ob/ob-NASH mice; 30 mg/kg): 7
- Fibrosis stage: With improvement (number of mice) (ob/ob-NASH mice; 30 mg/kg): 4
- NAS: No improvement (number of mice) (ob/ob-NASH mice; 30 mg/kg): 0
- NAS: With improvement (number of mice) (ob/ob-NASH mice; 30 mg/kg): 11
- Collagen 1a1 (fibrosis) % fractional area, Before treatment (ob/ob-NASH mice; 30 mg/kg): 1.2 ± 0.2 % fractional area
- Galectin-3 (inflammation) % fractional area, Before treatment (ob/ob-NASH mice; 30 mg/kg): 5.5 ± 0.4 % fractional area
- Lipid (steatosis) % fractional area, Before treatment (ob/ob-NASH mice; 30 mg/kg): 32.2 ± 1.1 % fractional area
- Collagen 1a1 (fibrosis) % fractional area, After treatment (ob/ob-NASH mice; 30 mg/kg): 8.0 ± 0.7 ^a % fractional area
- Galectin-3 (inflammation) % fractional area, After treatment (ob/ob-NASH mice; 30 mg/kg): 4.0 ± 0.4 ^a % fractional area
- Lipid (steatosis) % fractional area, After treatment (ob/ob-NASH mice; 30 mg/kg): 22.7 ± 1.0 ^a % fractional area
- NAS: % improving (ob/ob-NASH mice; 30 mg/kg, subjects achieving > 1 points improvement in score from baseline): 100% ^a
- ileal drug concentration compared to the liver [1]: approximately two-fold
